Where two headings read alike, the source gives them in different places.
Tests used:
[1] = test system: CRBN−/− MOLT4 cells; test: Proliferation assay; format: cell-based; conditions: Homo sapiens, MOLT-4, 72 h, read-out: proliferation IC50
Procedure, shortened: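 CRBN−/− MOLT4 cells were exposed to a range of test compound concentrations for 72 h. Viability was measured with CellTiter-Glo, and IC50 was derived by non-linear regression curve fitting.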

[2] = target: CDK1/CycB (Homo sapiens, UniProt P06493); test: Z'LYTE in vitro kinase assay; format: biochemical
Procedure, shortened: (§1)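 Inhibition of the recombinant cyclin-bound CDK complex was measured in a Z'LYTE kinase assay run by a contract service at the Km concentration of ATP.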

[3] = target: CDK7/CycH/MNAT1 (Homo sapiens, UniProt P50613); test: Adapta Eu in vitro kinase assay; format: biochemical
[4] = test system: MOLT4 cells; test: Proliferation assay; format: cell-based, human; conditions: for IC50: read-out: proliferation IC50
[5] = test system: PCTAIRE1,PCTAIRE3; test: Kinativ live cell chemical proteomics; format: cell-based, human; conditions: live cell treatment, 0.25μM
[6] = target: CDK9/CycT1 (Homo sapiens, UniProt P50750); test: Adapta Eu in vitro kinase assay; format: biochemical
[7] = test system: CDK1 mRNA; test: qPCR of mRNA levels; format: cell-based, human; conditions: MOLT4 cells, 250nM, 8 hours
[8] = test system: RNA Pol II CTD Serine 2 phosphorylation; test: RNA Pol II CTD phosphorylation by immunoblot; format: cell-based, human; conditions: MOLT4 cells
Procedure, shortened: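 MOLT4 cells lysed on ice for 30 min in RIPA buffer (pH 7.4) with protease and phosphatase inhibitors and 2.5 U/mL nuclease. Lysate spun at 21,000g, 30 min, 4°C, and protein measured by BCA. Blots probed with anti-phospho-CTD Ser2 alongside total Pol II and tubulin. Infrared-labelled secondaries; blots imaged on Odyssey.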

[9] = test system: MOLT4 cells; test: Apoptosis by immunoblot; format: cell-based, human; conditions: wildtype MOLT4 cells, 250 nM
Procedure, shortened: (§2)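 Wildtype MOLT4 cells were treated with 250 nM test compound for the indicated times. They were lysed for 30 min on ice in RIPA buffer (pH 7.4) with protease and phosphatase inhibitors and nuclease. Lysates were clarified at 21,000g for 30 min at 4°C and protein measured by BCA. Blots were detected with infrared-labelled secondary antibodies.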

[10] = target: CDK2/CycA (Homo sapiens, UniProt P24941); test: Z'LYTE in vitro kinase assay; format: biochemical
Procedure, shortened: as §1

[11] = target: T1, CDK9 (Homo sapiens, UniProt P50750); test: Bio-AT7519 pulldown target engagement; format: cell-based; conditions: 6 hours, 1μM, 500nM or 250nM
Procedure, shortened: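 Live wildtype or CRBN−/− MOLT4 cells were exposed to DMSO or test compound for 6 h, then PBS-washed and lysed (50 mM Tris-HCl pH 8.0, 150 mM NaCl, 1% NP-40, 5 mM EDTA, 1 mM DTT, protease/phosphatase inhibitors). Clarified lysate (input sampled) was rotated overnight at 4°C with 1μM biotinylated AT7519, then captured on streptavidin resin for 3 h at 4°C. Beads were washed ×5, boiled, and immunoblotted.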

[12] = test system: PCTAIRE2,PCTAIRE3; test: Kinativ live cell chemical proteomics; format: cell-based, human; conditions: live cell treatment, 0.25μM
[13] = test system: panel of eleven different leukemia cancer cell lines; test: Proliferation in leukemia cell line panel; format: cell-based
[14] = target: T1, CDK9; test: CDK9 degradation by immunoblot; format: cell-based
[15] = test system: CDK7 mRNA; test: qPCR of mRNA levels; format: cell-based, human; conditions: MOLT4 cells, 250nM, 8 hours
[16] = target: T1, CDK9; test: Multiplexed quantitative mass spectrometry-based proteomics; format: cell-based; conditions: MOLT4 cells, 250nM, 2 hours, 4512 proteins quantified
Procedure, shortened: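 MOLT4 cells (RPMI-1640, 10% FBS, 1% Pen/Strep, 37°C, 5% CO₂) exposed to 250nM test compound for 2 hours. Proteins labelled with 10plex TMT isobaric tags and run on an Orbitrap Fusion using SPS-MS3. Threshold of 2 peptides per protein. Log fold-change vs p-value plotted. n=3 biological replicates.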

[17] = target: T2, CDK10 (Homo sapiens, UniProt Q15131); test: CDK10 degradation by immunoblot; format: cell-based; conditions: MOLT4 cells
Procedure, shortened: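 MOLT4 cells treated with test compound were lysed in RIPA buffer (pH 7.4) with protease and phosphatase inhibitors and nuclease for 30 min on ice. Lysates were clarified at 21,000g for 30 min at 4°C and quantified by BCA. CDK10 was immunoblotted and detected with infrared-labelled secondary antibodies.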

[18] = test system: MCL-1; test: MCL-1 protein level by immunoblot; format: cell-based, human; conditions: wildtype MOLT4 cells, 250 nM time course
Procedure, shortened: as §2

[19] = test system: panel of 468 kinases; test: Kinomescan kinome selectivity profiling; format: binding; conditions: Kinomescan at 1μM
[20] = target: CDK2 (Homo sapiens, UniProt P24941); test: Bio-AT7519 pulldown target engagement; format: cell-based; conditions: wildtype and CRBN−/− MOLT4 cells, 6 hours, 1μM, 500nM or 250nM
[21] = target: PCTAIRE2 (Homo sapiens, UniProt Q00537); test: Kinativ live cell chemical proteomics; format: cell-based; conditions: live cell treatment, 0.25μM
[22] = target: T2, CDK10; test: Kinativ lysate chemical proteomics; format: binding; conditions: MOLT4 cell lysate, 1uM
Procedure, shortened: (§3)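 MOLT4 lysate (sonicated in HEPES pH 7.5/NaCl/Triton buffer, then gel-filtered) was incubated 15 min in duplicate with test compound added from a 100X DMSO stock, or with DMSO alone. Desthiobiotin-ATP acylphosphate probe (20 μM final) was then added for 10 min. Peptides were analysed by LC-MS/MS, and % inhibition was calculated as 1 − treated/control signal.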

[23] = target: T1, CDK9; test: Kinomescan profiling; format: binding; conditions: 1μM
[24] = target: T1, CDK9; test: Kinativ live cell chemical proteomics; format: cell-based; conditions: CRBN−/− MOLT4 cells, live cell treatment, 0.25μM
Procedure, shortened: (§4)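 Test compound was applied to intact MOLT4 cells (CRBN−/− or wildtype). Cells were then sonicated in 50 mM HEPES pH 7.5, 150 mM NaCl, 0.1% Triton X-100 with phosphatase inhibitors, and cleared. Lysate was labelled with desthiobiotin-ATP acylphosphate probe (20 μM final) for 10 min. Samples were reduced and alkylated for LC-MS/MS, and % inhibition was calculated from integrated peak areas against DMSO controls.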

[25] = target: T1, CDK9; test: Kinativ lysate chemical proteomics; format: binding; conditions: MOLT4 cell lysate, 1uM
Procedure, shortened: as §3

[26] = target: CDK6 (Homo sapiens, UniProt Q00534); test: Kinativ live cell chemical proteomics; format: cell-based; conditions: live cell treatment, 0.25μM
[27] = test system: MOLT4 cells; test: Annexin V flow cytometry of apoptotic cells; format: cell-based, human; conditions: 250 nM, without washout
Procedure, shortened: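 MOLT4 cells were exposed to 250 nM test compound for 6 h, then either washed three times with media or left in compound, and collected 24 h later. Cells were PBS-washed, stained with FITC annexin V in HEPES/NaCl/CaCl₂ binding buffer (pH 7.4) at room temperature, and propidium iodide was added just before flow cytometry. Results are means ± s.d. of 3 biological replicates.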

[28] = target: CDK7 (Homo sapiens, UniProt P50613); test: Bio-AT7519 pulldown target engagement; format: cell-based; conditions: wildtype and CRBN−/− MOLT4 cells, 6 hours, 1μM, 500nM or 250nM
[29] = target: DYRK1B (Homo sapiens, UniProt Q9Y463); test: Kinomescan profiling; format: binding; conditions: 1μM
[30] = target: GSK3A (Homo sapiens, UniProt P49840); test: Kinativ live cell chemical proteomics; format: cell-based; conditions: live cell treatment, 0.25μM
Procedure, shortened: as §4

[31] = 6-hour treatment then compound washout
[32] = wildtype and CRBN−/− MOLT4 cells

T1 sequence (P50750 whole entry): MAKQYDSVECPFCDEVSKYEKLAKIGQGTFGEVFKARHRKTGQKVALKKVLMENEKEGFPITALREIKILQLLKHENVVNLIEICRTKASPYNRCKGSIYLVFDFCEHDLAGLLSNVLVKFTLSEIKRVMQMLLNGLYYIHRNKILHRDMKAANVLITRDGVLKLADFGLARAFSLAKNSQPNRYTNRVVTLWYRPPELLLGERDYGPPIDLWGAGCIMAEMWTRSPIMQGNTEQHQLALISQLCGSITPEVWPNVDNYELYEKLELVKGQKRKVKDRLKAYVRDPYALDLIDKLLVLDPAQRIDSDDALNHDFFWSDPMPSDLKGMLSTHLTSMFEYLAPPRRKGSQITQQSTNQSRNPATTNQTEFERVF
T2 sequence (Q15131 whole entry): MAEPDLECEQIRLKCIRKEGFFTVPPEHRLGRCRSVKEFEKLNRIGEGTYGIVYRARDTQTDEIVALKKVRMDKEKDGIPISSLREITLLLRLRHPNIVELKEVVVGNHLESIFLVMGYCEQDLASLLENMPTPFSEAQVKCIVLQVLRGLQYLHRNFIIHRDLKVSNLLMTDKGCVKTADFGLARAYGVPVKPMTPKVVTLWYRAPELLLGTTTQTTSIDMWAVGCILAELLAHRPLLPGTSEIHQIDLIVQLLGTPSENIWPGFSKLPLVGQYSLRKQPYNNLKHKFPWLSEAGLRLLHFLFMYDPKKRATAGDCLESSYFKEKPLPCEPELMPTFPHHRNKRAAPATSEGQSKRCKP
PCTAIRE2, sequence (Q00537 whole entry): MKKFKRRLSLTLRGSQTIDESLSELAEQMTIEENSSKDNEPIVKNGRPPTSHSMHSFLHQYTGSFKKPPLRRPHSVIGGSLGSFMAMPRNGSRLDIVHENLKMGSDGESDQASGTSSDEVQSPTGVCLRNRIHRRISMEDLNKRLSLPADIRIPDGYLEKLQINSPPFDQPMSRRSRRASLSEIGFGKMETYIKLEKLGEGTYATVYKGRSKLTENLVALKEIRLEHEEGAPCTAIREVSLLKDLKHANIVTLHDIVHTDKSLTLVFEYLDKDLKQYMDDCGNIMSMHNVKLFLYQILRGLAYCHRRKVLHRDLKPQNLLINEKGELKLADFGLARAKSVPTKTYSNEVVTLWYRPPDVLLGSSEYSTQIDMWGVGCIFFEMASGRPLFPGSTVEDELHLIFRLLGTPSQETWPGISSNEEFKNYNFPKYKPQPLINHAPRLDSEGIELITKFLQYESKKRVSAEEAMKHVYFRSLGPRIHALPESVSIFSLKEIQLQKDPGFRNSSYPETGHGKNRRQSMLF
GSK3A, sequence (P49840 whole entry): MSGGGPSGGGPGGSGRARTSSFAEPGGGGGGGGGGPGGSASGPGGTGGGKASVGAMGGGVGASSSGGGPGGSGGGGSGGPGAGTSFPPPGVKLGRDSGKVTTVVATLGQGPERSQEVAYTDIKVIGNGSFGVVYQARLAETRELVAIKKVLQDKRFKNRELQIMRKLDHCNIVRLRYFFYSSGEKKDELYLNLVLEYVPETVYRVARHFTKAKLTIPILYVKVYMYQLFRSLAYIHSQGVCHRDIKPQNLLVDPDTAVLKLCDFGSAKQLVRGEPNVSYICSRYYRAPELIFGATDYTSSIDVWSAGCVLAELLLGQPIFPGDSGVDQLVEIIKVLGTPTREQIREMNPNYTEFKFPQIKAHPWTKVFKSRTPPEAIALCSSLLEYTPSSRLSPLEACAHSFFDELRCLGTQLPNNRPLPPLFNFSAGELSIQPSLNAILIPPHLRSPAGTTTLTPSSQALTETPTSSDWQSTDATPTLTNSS
CDK6, sequence (Q00534 whole entry): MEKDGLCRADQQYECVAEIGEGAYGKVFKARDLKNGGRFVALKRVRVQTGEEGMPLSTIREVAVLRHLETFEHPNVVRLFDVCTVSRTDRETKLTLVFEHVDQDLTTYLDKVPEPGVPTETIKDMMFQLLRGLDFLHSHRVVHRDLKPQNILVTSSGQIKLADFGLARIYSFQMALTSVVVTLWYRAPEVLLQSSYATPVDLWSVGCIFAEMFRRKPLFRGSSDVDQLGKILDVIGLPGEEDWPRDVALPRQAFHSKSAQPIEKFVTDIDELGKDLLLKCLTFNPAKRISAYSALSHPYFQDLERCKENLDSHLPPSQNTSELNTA
CDK9/CycT1, sequence (P50750 whole entry): as the sequence (P50750 whole entry) above
CDK9/CycT1, sequence (O60563 whole entry partner): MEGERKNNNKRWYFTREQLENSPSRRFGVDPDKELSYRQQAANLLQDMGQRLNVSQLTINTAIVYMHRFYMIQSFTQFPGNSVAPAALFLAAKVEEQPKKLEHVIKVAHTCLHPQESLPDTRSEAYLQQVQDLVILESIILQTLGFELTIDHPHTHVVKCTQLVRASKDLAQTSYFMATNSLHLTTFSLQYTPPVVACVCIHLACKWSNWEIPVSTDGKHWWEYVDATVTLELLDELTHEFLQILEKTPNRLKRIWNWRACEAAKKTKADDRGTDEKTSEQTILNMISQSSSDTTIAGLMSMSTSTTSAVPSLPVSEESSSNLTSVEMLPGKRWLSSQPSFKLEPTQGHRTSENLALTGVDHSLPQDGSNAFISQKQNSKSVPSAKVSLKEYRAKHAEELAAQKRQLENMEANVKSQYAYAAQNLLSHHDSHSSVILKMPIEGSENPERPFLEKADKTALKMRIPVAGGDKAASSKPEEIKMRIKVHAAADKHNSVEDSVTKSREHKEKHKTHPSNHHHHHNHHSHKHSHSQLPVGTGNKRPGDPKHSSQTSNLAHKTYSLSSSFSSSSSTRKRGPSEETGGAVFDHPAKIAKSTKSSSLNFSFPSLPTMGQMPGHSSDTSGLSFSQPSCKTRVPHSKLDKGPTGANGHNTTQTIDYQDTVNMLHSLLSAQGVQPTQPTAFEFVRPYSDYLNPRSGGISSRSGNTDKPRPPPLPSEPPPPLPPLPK
CDK7/CycH/MNAT1, sequence (P50613 whole entry): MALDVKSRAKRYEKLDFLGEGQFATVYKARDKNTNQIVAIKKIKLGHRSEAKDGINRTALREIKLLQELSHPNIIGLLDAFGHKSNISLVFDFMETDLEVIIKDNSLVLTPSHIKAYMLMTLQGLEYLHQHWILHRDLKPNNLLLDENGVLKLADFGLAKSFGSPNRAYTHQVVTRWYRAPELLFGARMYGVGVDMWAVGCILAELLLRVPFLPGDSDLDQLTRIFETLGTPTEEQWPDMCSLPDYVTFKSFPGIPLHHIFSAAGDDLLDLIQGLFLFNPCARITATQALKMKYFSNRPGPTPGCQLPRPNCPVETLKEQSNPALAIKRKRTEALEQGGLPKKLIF
CDK7/CycH/MNAT1, sequence (P51946 whole entry partner): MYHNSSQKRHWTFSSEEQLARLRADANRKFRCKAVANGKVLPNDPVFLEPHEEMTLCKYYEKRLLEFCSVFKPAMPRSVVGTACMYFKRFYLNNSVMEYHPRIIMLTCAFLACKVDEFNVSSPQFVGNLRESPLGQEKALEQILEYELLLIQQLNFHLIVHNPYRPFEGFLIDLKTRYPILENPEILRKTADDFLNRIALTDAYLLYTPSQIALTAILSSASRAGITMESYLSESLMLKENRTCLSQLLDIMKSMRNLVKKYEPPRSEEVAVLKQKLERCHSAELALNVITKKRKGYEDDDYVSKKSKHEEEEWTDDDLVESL
CDK7/CycH/MNAT1, sequence (P51948 whole entry partner): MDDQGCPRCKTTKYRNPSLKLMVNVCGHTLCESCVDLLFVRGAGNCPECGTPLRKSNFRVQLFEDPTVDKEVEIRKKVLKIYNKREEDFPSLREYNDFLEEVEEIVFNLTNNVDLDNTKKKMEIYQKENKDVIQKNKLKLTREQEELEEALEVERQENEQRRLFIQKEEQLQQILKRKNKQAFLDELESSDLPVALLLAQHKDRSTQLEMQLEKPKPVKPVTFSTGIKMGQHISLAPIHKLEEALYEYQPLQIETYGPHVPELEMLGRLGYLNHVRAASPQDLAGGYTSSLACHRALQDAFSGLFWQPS
DYRK1B, sequence (Q9Y463 whole entry): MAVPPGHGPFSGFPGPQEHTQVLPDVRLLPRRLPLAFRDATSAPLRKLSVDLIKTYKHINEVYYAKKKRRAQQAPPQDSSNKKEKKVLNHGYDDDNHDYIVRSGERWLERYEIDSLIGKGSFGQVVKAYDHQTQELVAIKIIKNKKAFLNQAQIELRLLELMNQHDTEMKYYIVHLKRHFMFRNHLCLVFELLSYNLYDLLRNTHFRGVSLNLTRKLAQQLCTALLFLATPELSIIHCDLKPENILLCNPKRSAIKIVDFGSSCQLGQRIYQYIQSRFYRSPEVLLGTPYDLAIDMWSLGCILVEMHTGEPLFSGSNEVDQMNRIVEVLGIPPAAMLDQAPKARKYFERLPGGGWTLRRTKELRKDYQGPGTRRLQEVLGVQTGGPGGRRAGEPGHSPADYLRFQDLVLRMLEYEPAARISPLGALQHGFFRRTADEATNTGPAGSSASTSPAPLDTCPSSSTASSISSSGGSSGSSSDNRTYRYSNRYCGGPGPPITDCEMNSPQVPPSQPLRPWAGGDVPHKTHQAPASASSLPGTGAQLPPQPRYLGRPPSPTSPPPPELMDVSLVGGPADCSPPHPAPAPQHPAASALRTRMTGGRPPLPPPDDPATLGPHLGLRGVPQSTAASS
CDK7, sequence (P50613 whole entry): as the sequence (P50613 whole entry) above

## CC(C)(C)c1cnc(CSc2cnc(NC(=O)C3CCN(CC(=O)NCCOCCOCCOCCNc4cccc5c4C(=O)N(C4CCC(=O)NC4=O)C5=O)CC3)s2)o1 (stereo not drawn) [THAL-SNS-032]
[1]
  IC50: 3630 nM
[2]
  IC50: 171 nM
[3]
  IC50: 398 nM
[4]; 250nM, 6 hours treatment then washout, 72 hours of growth
  viability after washout: more profound decrease in viability after washout compared to NVP-2 or SNS-032
[4]; Homo sapiens, MOLT-4, 72 h
  IC50: 50 nM
[5]; CRBN−/− MOLT4 cells
  percent inhibited PCTAIRE1,PCTAIRE3 (Lys2) labeling: 11.4%
[5]; Wildtype MOLT4 cells
  percent inhibited PCTAIRE1,PCTAIRE3 (Lys2) labeling: 16.3%
[6]
  IC50: 4 nM
[7]
  CDK1 mRNA level relative to DMSO-treated: around 20%
[8]
  phosphorylation of RNA Pol II CTD Serine 2: inhibited phosphorylation of Serine 2 in a concentration and time-dependent manner
[9]
  time to induction of apoptosis (PARP and Caspase-3 cleavage): ≤ 4 h
[10]
  IC50: 62 nM
[11]; CRBN−/− MOLT4 cells only
  CDK9 engagement (bio-AT7519 competition): little to no engagement
[12]; CRBN−/− MOLT4 cells
  percent inhibited PCTAIRE2,PCTAIRE3 (Lys1) labeling: 16%
[12]; Wildtype MOLT4 cells
  percent inhibited PCTAIRE2,PCTAIRE3 (Lys1) labeling: 22.1%
[13]
  inhibition of proliferation compared to SNS-032: more potent inhibition of proliferation as compared to SNS-032
[14]; [31]
  time for CDK9 levels to return to baseline after washout: 36 h
  time of partial rebound of CDK9 levels after washout: ≤ 12 h
[14]; MOLT4 cells, 250 nM
  time to complete CDK9 degradation: 2 h
[14]; MOLT4 cells, 250nM time course
  persistence of CDK9 degradation: at least 24 hours
[14]; MOLT4 cells, 6-hour treatment
  concentration inducing complete CDK9 degradation: 250 nM
[14]; MOLT4 cells, 6 hours
  concentration at which CDK9 degradation decreases (hook effect): ≥ 5 µM
[15]
  CDK7 mRNA level relative to DMSO-treated: around 20%
[16]
  CDK9 abundance in proteome-wide analysis: most depleted protein out of 4512 proteins
[17]
  CDK10 degradation: partial degradation
[18]
  MCL-1 protein level: loss of MCL-1

## CC(C)(C)c1cnc(CSc2cnc(NC(=O)C3CCNCC3)s2)o1 [SNS-032, N-[5-[[[5-(1,1-Dimethylethyl)-2-oxazolyl]methyl]thio]-2-thiazolyl]-4-piperidinecarboxamide]
[4]; Homo sapiens, MOLT-4, 72 h
  IC50: 173 nM
[8]
  phosphorylation of RNA Pol II CTD Serine 2: inhibited in a concentration dependent manner
[9]
  time to induction of apoptosis (PARP and Caspase-3 cleavage): ≤ 4 h
[11]; [32]
  CDK9 engagement (bio-AT7519 competition): showed engagement
[12]; CRBN−/− MOLT4 cells
  percent inhibited PCTAIRE2,PCTAIRE3 (Lys1) labeling: 75.4%

## COC[C@@H](C)NC1CCC(Nc2cc(-c3cccc(NCC4(C#N)CCOCC4)n3)c(Cl)cn2)CC1 (stereo partly drawn) [NVP-2]
[19]
  S(1) score: 0.005
[3]; read-out: CDK7 IC50, Km ATP
  IC50: > 10000 nM
[4]; wild-type MOLT4, 72 hours, CellTiter Glo
  IC50: 9 nM
[20]
  CDK2 engagement (bio-AT7519 competition): unaffected
[21]; CRBN−/− MOLT4 cells
  percent inhibited PCTAIRE2 (Lys2) labeling: 10.3%
[21]; Wildtype MOLT4 cells
  percent inhibited PCTAIRE2 (Lys2) labeling: 8.1%
[22]
  CDK10 engagement in lysate: strongly engaged
[5]; CRBN−/− MOLT4 cells
  percent inhibited PCTAIRE1,PCTAIRE3 (Lys2) labeling: −5.2%
[5]; Wildtype MOLT4 cells
  percent inhibited PCTAIRE1,PCTAIRE3 (Lys2) labeling: −30.5%
[23]
  Kinomescan inhibition of CDK9: greater than 99%
[24]
  percent inhibited CDK9 (Lys2) labeling: ~63%
[25]
  CDK9 engagement in lysate: strongly engaged
[6]; read-out: IC50 CDK9/CycT kinase activity, Km ATP
  IC50: < 0.514 nM
[8]
  phosphorylation of RNA Pol II CTD Serine 2: inhibited in a concentration dependent manner
[26]; CRBN−/− MOLT4 cells
  percent inhibited CDK6 (Lys2) labeling: −8.6%
[26]; Wildtype MOLT4 cells
  percent inhibited CDK6 (Lys2) labeling: −10%
[27]
  Annexin V positive cells: ~100%
[9]
  time to induction of apoptosis (PARP and Caspase-3 cleavage): ≤ 4 h
[28]
  CDK7 engagement (bio-AT7519 competition): unaffected
[11]; [32]
  CDK9 engagement (bio-AT7519 competition): engages CDK9 in wildtype and CRBN−/− MOLT4 cells at all concentrations tested
[12]; CRBN−/− MOLT4 cells
  percent inhibited PCTAIRE2,PCTAIRE3 (Lys1) labeling: −15%
[12]; Wildtype MOLT4 cells
  percent inhibited PCTAIRE2,PCTAIRE3 (Lys1) labeling: −4.7%
[29]
  Kinomescan inhibition of DYRK1B: greater than 99%
[18]
  MCL-1 protein level: MCL-1 loss was observed
[30]; CRBN−/− MOLT4 cells
  percent inhibited GSK3A (Lys2) labeling: 10%
[30]; Wildtype MOLT4 cells
  percent inhibited GSK3A (Lys2) labeling: 5.8%

— article PMC5912898 (Nature chemical biology, 2017)
